Source: ChEMBL document CHEMBL4219135, “Discovery of Hydrolysis-Resistant Isoindoline N-Acyl Amino Acid Analogues that Stimulate Mitochondrial Respiration” (J Med Chem, 2018)
Calls of active or inactive are those of the source. No cut-off for these calls is given here. Where a SMILES comes first, the peptide text is derived from it. The star is where a group is joined. Oleoyl = CCCCCCCC/C=C\CCCCCCCC(=O)*

Legend:
C2C12 = assay: Uncoupling activity in mouse C2C12 cells assessed as induction of SLC25-mediated mitochondrial respiration at 50 uM mixed for 2 mins measured after 2 mins post mixing relative to basal oligomycin-treated respiration; type: cell-based
Procedure, shortened: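 C2C12 cells seeded 35,000/well, assayed next day in Seahorse XF24 respiration buffer (DMEM, pyruvate, 20 mM glucose) after 1 h CO2-free. Sequential injections: oligomycin 1 μM, compound 50 μM, FCCP 0.2 μM, rotenone 3 μM final; cycles of 2 min mix, 2 min measure. Cycle 6 set to 100%; maximal respiration over cycles 7–15 reported. n=3–6.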

[1] = target: T1, N-fatty-acyl-amino acid synthase/hydrolase PM20D1 (Mus musculus, UniProt Q8C165); assay: Metabolic stability assessed as recombinant mouse 6xHis/FLAG-tagged PM20D1-mediated hydrolysis by measuring parent compound remaining at 100 nmol after 1 hr by LC-MS method; type: ADME; conditions: in the assay text read “at 10 nmol” for “at 100 nmol”
T1 sequence (Q8C165 whole entry): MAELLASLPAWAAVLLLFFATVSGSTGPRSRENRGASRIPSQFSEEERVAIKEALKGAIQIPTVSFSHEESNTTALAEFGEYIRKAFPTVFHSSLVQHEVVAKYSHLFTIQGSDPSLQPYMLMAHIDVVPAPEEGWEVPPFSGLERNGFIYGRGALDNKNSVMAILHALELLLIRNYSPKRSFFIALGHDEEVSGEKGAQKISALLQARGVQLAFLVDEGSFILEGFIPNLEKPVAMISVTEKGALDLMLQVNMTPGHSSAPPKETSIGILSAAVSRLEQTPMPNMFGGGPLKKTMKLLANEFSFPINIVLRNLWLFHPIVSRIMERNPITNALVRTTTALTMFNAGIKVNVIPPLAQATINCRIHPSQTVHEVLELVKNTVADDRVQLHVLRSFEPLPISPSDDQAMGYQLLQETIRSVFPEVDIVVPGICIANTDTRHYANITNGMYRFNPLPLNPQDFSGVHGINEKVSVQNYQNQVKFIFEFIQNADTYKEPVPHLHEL
Procedure, shortened: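 Murine PM20D1–6xHis-Flag expressed transiently in 293T cells, Flag-M2 purified from serum-free conditioned medium. 10 nmol compound in 100 μl PBS (100 μM) with enzyme or PBS, 1 h at 37 °C; quenched in chloroform:methanol with d31-palmitate internal standard; intact substrate and released fatty acid quantified by LC-MS. Means ± SEM, n=3.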

[2] = Half life in mouse liver microsomes at 1 uM after 60 mins in presence of NADPH by LC-MS/MS analysis; type: ADME, microsome
Procedure, shortened: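 Test compound at 1 μM with 1 mg/mL mouse liver microsomes in 100 mM KPi pH 7.4, 37C with shaking; started with NADPH (1 mM final), -NADPH controls included. Samples at 0, 5, 10, 20, 40, 60 min quenched in 5X acetonitrile, filtered, LC-MS/MS; data log transformed to half-life.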

Mus musculus [3] = assay: Anti-obesity activity against DIO mouse assessed as reduction in body weight gain by measuring net weight change at 10 mg/kg, ip administered daily for 7 consecutive days (reference value: 1.1 +/- 0.1 g); type: functional
Mus musculus [4] = assay: Anti-obesity activity against DIO mouse assessed as reduction in body weight gain by measuring net weight change at 25 mg/kg, ip administered daily for 7 consecutive days (reference value: 1.1 +/- 0.1 g); type: functional
Mus musculus [5] = assay: Anti-obesity activity against DIO mouse assessed as reduction in body weight gain by measuring net weight change at 5 mg/kg, ip administered daily for 7 consecutive days (reference value: 1.1 +/- 0.1 g); type: functional, organism-based
Mus musculus [6] = assay: Anti-obesity activity against ip dosed DIO mouse assessed as reduction in body weight gain administered daily for 7 consecutive days; type: functional, organism-based
Mus musculus [7] = assay: Anti-obesity activity against DIO mouse assessed as reduction in food intake at 25 mg/kg, ip administered daily for 7 consecutive days; type: functional, organism-based
Mus musculus [8] = assay: Anti-obesity activity against DIO mouse assessed as blood glucose levels at 25 mg/kg, ip administered daily for 7 consecutive days measured after 2 hrs post last dose (reference value: 204 +/- 7 mg/dl); type: functional

Row | Structure (SMILES) | Emax (C2C12) | also measured
1 | CCCCCCCC/C=C\CCCCCCCCNC(=O)N[C@@H](Cc1ccccc1)C(=O)O | 97% | 
2 | CCCCCCCC/C=C\CCCCCCCC(=O)N[C@@H](Cc1ccccc1)C(=O)O | 161% | 
3 | CCCCCCCC/C=C\CCCCCCCC(=O)N[C@H](Cc1ccccc1)C(=O)O | 173% | 
4 | CCCCCCCCCCCC(=O)N[C@@H](Cc1ccccc1)C(=O)O | 96% | 
5 | CCCCCCCC/C=C\CCCCCCCC(=O)N1Cc2ccccc2[C@H]1C(=O)O | 240% | Stability [1]: Stable; half-life at 1 µM [2]: 1.07 h
6 | CCCCCCCC/C=C\CCCCCCCC(=O)N[C@@H](CCC(=O)O)C(=O)O | 106% | 
7 | CCCCCC/C=C\CCCCCCCCCC(=O)N[C@@H](Cc1ccccc1)C(=O)O | 115% | 
8 | CCCCCCCC/C=C\CCCCCCCC(=O)N1CCc2ccccc2C1C(=O)O (stereo not drawn) | 216% | 
9 | CCCCCCCC/C=C\CCCCCCCC(=O)N[C@@H](Cc1ccc(O)cc1)C(=O)O | 105% | half-life at 1 µM [2]: 0.133 h
10 | CCCCCCCC/C=C/CCCCCCCC(=O)N[C@@H](Cc1ccccc1)C(=O)O | 107% | 
11 | CC/C=C\C/C=C\C/C=C\C/C=C\C/C=C\C/C=C\CCC(=O)N[C@@H](Cc1ccccc1)C(=O)O | 166% | 
12 | CCCCC/C=C\C/C=C\C/C=C\C/C=C\CCCC(=O)N[C@@H](Cc1ccccc1)C(=O)O | 200% | 
13 | CCCCCCCC/C=C\CCCCCCCC(=O)N[C@H](C(=O)O)[C@@H](C)CC | 167% | half-life at 1 µM [2]: 0.133 h
14 | CCCCC/C=C\C/C=C\CCCCCCCC(=O)N1Cc2ccccc2[C@@H]1C(=O)O | 190% | Stability [1]: Stable; half-life at 1 µM [2]: 1.07 h; Activity (Mus musculus [3]): 0.2 g; Activity (Mus musculus [4]): -1.2 g; Activity (Mus musculus [5]): inactive; Activity (Mus musculus [6]): Dose-dependent effect; Activity (Mus musculus [7]): inactive; Activity (Mus musculus [8]): 172 mg/dL
15 | CCCCCCCC/C=C\CCCCCCCC(=O)N1Cc2ccccc2[C@@H]1C(=O)O | 190% | Stability [1]: Stable; half-life at 1 µM [2]: 1.07 h
16 | CCCCCCCC/C=C\CCCCCCCC(=O)NCC(=O)NCC(=O)O (Oleoyl-Gly-Gly-OH) | 206% | 
17 | CCCCCCCCCCC/C=C\CCCCC(=O)N[C@@H](Cc1ccccc1)C(=O)O | 110% | 
18 | CCCCCCCC/C=C\CCCCCCCCCC(=O)N[C@@H](Cc1ccccc1)C(=O)O | 103% | 

Row | Structure (SMILES) | Emax (C2C12) | also measured
19 | CCCCCCCC/C=C\CCCCCCCC(=O)N1CCCC[C@H]1C(=O)O | 174% | 
20 | CCCCCCCC/C=C\CCCCCCCC(=O)N[C@@H](Cc1c[nH]c2ccccc12)C(=O)O | 147% | 
21 | CCCCCCCCCCCCCCCCCC(=O)N[C@@H](Cc1ccccc1)C(=O)O | 148% | 
22 | CCCCCCCC/C=C\CCCCCCCC(=O)N1c2ccccc2C[C@H]1C(=O)O | 146% | 
23 | CCCCC/C=C\C/C=C\CCCCCCCC(=O)N1Cc2ccccc2[C@H]1C(=O)O | 185% | Stability [1]: Stable; half-life at 1 µM [2]: 1.07 h
24 | CCCCCCCC/C=C\CCCCCCCC(=O)N1Cc2ccccc2C[C@H]1C(=O)O | 187% | 
25 | CCCCCCCC/C=C\CCCCCCCC(=O)NCCc1ccccc1 | 104% | 
26 | CCCCCCCCCCCCCCCCCCCC(=O)N[C@@H](Cc1ccccc1)C(=O)O | 95% | 
27 | CCCCCCCC/C=C\CCCCCCCC(=O)N[C@@H](CC(C)C)C(=O)O | 178% | half-life at 1 µM [2]: 0.133 h
28 | CCCCCCCC/C=C\CCCCCCCCNC(=O)NCC(=O)O | 104% | 
29 | CCCCCCCCCCCCCCCC(=O)N[C@@H](Cc1ccccc1)C(=O)O | 180% | 
30 | CCCCC/C=C\C/C=C\CCCCCCCC(=O)N[C@@H](Cc1ccccc1)C(=O)O | 218% | 
31 | CC/C=C\C/C=C\C/C=C\C/C=C\C/C=C\CCCC(=O)N[C@@H](Cc1ccccc1)C(=O)O | 259% | 
32 | CCCCCCCC/C=C\CCCCCCCC(=O)NCCC(=O)O | 185% | 
33 | CCCCCCCCCCCCCCCCCCCCCC(=O)N[C@@H](Cc1ccccc1)C(=O)O | 100% | 
34 | CCC/C=C\C/C=C\C/C=C\CCCCCCC(=O)N[C@@H](Cc1ccccc1)C(=O)O | 109% | 
35 | CCCCCCCC/C=C\CCCCCCCC(=O)N[C@@H](CCC(N)=O)C(=O)O | 164% | 
36 | CCCCCCCC/C=C\CCCCCCCC(=O)N1CCC[C@H]1C(=O)O | 182% | 
